SMILES strings stand for the structures. The source made the active and inactive calls.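 How the source made its calls, unless noted: active means viability loss from added drug above about 55%, and viability with drug at most 40%, in both replicates (limit read from the data, passing the limit was not always enough); inconclusive means both conditions met in only one replicate; inactive means neither replicate meets both conditions.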

A short description of assay [1]: reducers of endogenous Her2 protein level, primary screen, SKBR3 breast tumor cells, AlphaScreen, ATP viability (AID 461;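 active means Her2 level under about 52% in both replicate screens, with viability over 70% of control, limit read from the data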;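 on Her2 level: lower value means less Her2 protein in the cells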;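 on viability: percent of carrier control wells set as 100% viability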). The conditions noted are these: 18-24 h, measured here: SKBR3 viability, ATP luminescence, at 10 µM. A general note: Bead proximity is the source of the signal in Alpha formats.
In assay [2] the target is Receptor tyrosine-protein kinase erbB-2 (Homo sapiens) (UniProt P04626). Described as above. Particulars: 18-24 h, at 10 µM, stronger effect = lower value.
Assay [3] is described as follows: SK-BR-3 cell growth inhibitors, pilot screen, 24 h, human (AID 572;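 active means viability at or below 10% of carrier control in both of two separate runs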;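 further: compound exposure lasted between 18 and 24 h rather than exactly 24 h; 100% = carrier-treated control wells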). Particulars: SK-BR-3 viability, CellTiter-Glo luminescence, at 10 µM, stronger effect = lower value. A general note: ATP-based viability assays read luminescence as a measure of living cells.
Assay [4] in a line: HUVEC growth inhibition – cell-based, human, primary screen (AID 575;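 active means viability at or below 30% in both replicate assays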;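 further: 100% = median of untreated cell wells with 0.1% DMSO on each plate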). The conditions noted are these: HUVEC proliferation, CellTiter-Glo luminescence, 72 h; at 10 µM; stronger effect = lower value. The method in brief:
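Assay system: primary human umbilical vein endothelial cells / Buffer or medium: endothelial basal medium with 2% FBS plus growth supplements / Compound dosing: one dose, 10 µM final, 0.1% DMSO / Timing: 72 h treatment at 37 °C / Signal: CTG luminescence / Benchmarks: 32 DMSO-only cell-control wells (high), 32 MePR drug-control wells (low) per plate / Plate: collagen-coated 384-well format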

Assay [5] is described as follows: growth inhibitors of H69AR lung tumor, primary screen, human, duplicate replicates (AID 580;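 active means viability at or under a set limit in both replicates, limit being median viability minus 3 SD, cut at about 48% in these data, passing the limit was not always enough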;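 further: 100% = mean luminescence of untreated wells and 0% = no signal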). The conditions noted are these: H69AR lung tumor cells viability, ATP luminescence, 72 h; at 10 µM; stronger effect = lower value.
A short description of assay [6]: reversal of MRP1-mediated doxorubicin resistance, pilot screen, H69AR cells, doxorubicin co-treatment (AID 601). Particulars: CellTiter-Glo, 72 h, at 10 µM; for differential viability (reversal): stronger effect = higher value.
Assay [7] can be described thus: 384-well plate pilot, post-Golgi transport modulator project, inhibition of yeast transport mutant growth (AID 636; in the data active means inhibition above about 31%). Particulars: absorbance 615 nm, about 18 h, stronger effect = higher value.
Assay [8] in a line: growth suppression of yeast trafficking mutant, preliminary HTS, modulators of trafficking downstream of Golgi apparatus project, 1536-format plate, OD 615 nm (AID 637; in the data active means inhibition above about 30%). The conditions noted are these: yeast transport mutant growth, absorbance 615 nm, 18 h; stronger effect = higher value.
[9] abbreviates: H69AR cells + 2 uM doxorubicin, measured here: viability with 2 uM doxorubicin, stronger effect = lower value.
Setting [10] is: H69AR cells, compound alone cytotoxicity.

Sequence of Receptor tyrosine-protein kinase erbB-2 (Homo sapiens) (P04626 whole entry, looked up): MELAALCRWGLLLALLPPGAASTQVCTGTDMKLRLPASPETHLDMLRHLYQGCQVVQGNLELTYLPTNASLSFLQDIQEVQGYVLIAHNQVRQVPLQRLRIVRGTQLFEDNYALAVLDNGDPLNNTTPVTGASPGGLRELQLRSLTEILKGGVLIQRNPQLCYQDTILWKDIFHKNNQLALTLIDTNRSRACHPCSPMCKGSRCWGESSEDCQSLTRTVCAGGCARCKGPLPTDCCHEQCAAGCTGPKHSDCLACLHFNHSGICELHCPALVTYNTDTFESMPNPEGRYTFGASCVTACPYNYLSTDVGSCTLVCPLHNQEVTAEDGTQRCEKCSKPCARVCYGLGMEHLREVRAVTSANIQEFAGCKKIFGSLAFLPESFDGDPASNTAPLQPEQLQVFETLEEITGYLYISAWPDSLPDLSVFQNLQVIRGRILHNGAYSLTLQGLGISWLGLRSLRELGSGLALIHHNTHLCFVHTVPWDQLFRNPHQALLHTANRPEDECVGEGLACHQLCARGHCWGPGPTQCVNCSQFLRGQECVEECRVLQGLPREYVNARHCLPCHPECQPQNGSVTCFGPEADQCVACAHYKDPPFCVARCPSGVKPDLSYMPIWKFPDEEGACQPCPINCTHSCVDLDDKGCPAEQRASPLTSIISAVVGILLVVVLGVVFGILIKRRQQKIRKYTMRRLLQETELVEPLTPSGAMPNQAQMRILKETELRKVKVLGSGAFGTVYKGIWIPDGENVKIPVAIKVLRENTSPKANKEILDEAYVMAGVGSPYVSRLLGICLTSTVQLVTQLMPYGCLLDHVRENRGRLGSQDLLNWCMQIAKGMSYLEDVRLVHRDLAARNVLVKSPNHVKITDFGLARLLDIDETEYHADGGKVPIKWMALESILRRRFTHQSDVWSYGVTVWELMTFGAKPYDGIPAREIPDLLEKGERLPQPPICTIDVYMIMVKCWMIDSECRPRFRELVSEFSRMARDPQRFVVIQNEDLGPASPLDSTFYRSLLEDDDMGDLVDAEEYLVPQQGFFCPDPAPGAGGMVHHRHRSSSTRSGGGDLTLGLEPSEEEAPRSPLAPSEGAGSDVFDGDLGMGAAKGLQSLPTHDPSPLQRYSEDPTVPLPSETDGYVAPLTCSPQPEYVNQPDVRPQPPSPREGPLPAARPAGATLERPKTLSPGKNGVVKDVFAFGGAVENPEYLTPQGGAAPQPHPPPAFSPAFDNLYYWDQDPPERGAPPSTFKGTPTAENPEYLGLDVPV

One may read the viability as a read-out of living cells in per cent, often relative to untreated cells. Broadly, the inhibition is the relative decrease from the control value, in per cent. With `O=S(=O)(c1ccc(S(=O)(=O)N(Cc2ccco2)Cc2ccccc2Cl)cc1)N1CCCC1`, the viability in assay [1] was 96%; in assay [3], 96% (inactive); in assay [4] it was 79% (inactive); in assay [5], 76.6% (inactive); in assay [6] (setting [9]), 64.2%; in assay [6] (setting [10]) it was 76.6%. The Her2 level in assay [2] is 74.5% (inactive). In assay [6] (H69AR cells + 2 uM doxorubicin), the differential viability (reversal) was 12.4% (inactive). Besides, the inhibition was -5.54% (inactive) in assay [7] and 8.1% (inactive) in assay [8].

Consider `CCn1c(CCC(=O)Nc2nc3c(s2)CCCC3)nc2cc(S(=O)(=O)N(C)C)ccc21`, for which the viability was 89.5% in assay [1]; 89.5% (inactive) in assay [3]; 59.9% (inactive) in assay [4]; 85.4% (inactive) in assay [5]; 66.7% in assay [6] (setting [9]); 85.4% in assay [6] (setting [10]). Further, in assay [2], the Her2 level is 80% (inactive). Further, the differential viability (reversal) in assay [6] (H69AR cells + 2 uM doxorubicin) is 18.7% (inactive). Moreover, the inhibition is 5.27% (inactive) in assay [7] and -3.11% (inactive) in assay [8].

As to `O=C1c2ccccc2C(Nc2ccc3nc(-c4cccnc4)[nH]c3c2)N1Cc1ccco1` (stereo not given), the viability in assay [1] is 88.5%; in assay [3], 88.5% (inactive); in assay [4], 87.5% (inactive); in assay [5] it was 91.2% (inactive); in assay [6] (setting [9]) it was 81.1%; in assay [6] (setting [10]), 91.2%. The Her2 level in assay [2] was 108% (inactive). Further, in assay [6] (H69AR cells + 2 uM doxorubicin), the differential viability (reversal) was 10.1% (inactive). Besides, the inhibition in assay [7] was 2.44% (inactive); in assay [8], -4.17% (inactive).

Regarding `O=c1cc(C(F)F)oc2c1ccc1ccccc12`, the viability is 93.5% in assay [1]; 93.5% (inactive) in assay [3]; 74.8% (inactive) in assay [4]; 81.7% (inactive) in assay [5]; 91.6% in assay [6] (setting [9]); 81.7% in assay [6] (setting [10]). Moreover, the Her2 level in assay [2] is 98.5% (inactive). The differential viability (reversal) in assay [6] (H69AR cells + 2 uM doxorubicin) was -9.89% (inactive). Also, the values for the inhibition in assay [7] and in assay [8] were -0.91% (inactive) and 2.33% (inactive), respectively.

For `COc1ccc(Cn2c(=O)[nH]c3cc(C(=O)NCCCN4CCCC4)ccc3c2=O)cc1`, the viability is 106% in assay [1]; 106% (inactive) in assay [3]; 103% (inactive) in assay [4]; 92.3% (inactive) in assay [5]; 85.6% in assay [6] (setting [9]); 92.3% in assay [6] (setting [10]). Also, in assay [2], the Her2 level is 94% (inactive). For the same compound, the differential viability (reversal) in assay [6] (H69AR cells + 2 uM doxorubicin) was 6.71% (inactive). Further, the inhibition in assay [7] is -7.03% (inactive); in assay [8] it was 4.33% (inactive).

For the compound `Oc1ccc(C=Nc2cccc3ncccc23)c(O)c1`, the viability in assay [1] was 103%; in assay [3], 103% (inactive); in assay [4] it was 80% (inactive); in assay [5] it was 84.9% (inactive); in assay [6] (setting [9]) it was 88.3%; in assay [6] (setting [10]), 84.9%. Besides, the Her2 level in assay [2] was 84.5% (inactive). The differential viability (reversal) in assay [6] (H69AR cells + 2 uM doxorubicin) was -3.45% (inactive). The inhibition in assay [7] was -2.93% (inactive); in assay [8], 0.81% (inactive).

As to `Cn1c(C(=O)NCCC2=CCCCC2)cc2c(=O)n3ccccc3nc21`, the viability is 88% in assay [1]; 88% (inactive) in assay [3]; 95.5% (inactive) in assay [4]; 96.1% (inactive) in assay [5]; 80.4% in assay [6] (setting [9]); 96.1% in assay [6] (setting [10]). For the same compound, the Her2 level in assay [2] is 98.5% (inactive). Further, in assay [6] (H69AR cells + 2 uM doxorubicin), the differential viability (reversal) is 15.7% (inactive). Besides, the inhibition was 0.26% (inactive) in assay [7] and -1.97% (inactive) in assay [8].

Take `Cc1[nH]c2c(C)cccc2c(=O)c1Br`: the viability in assay [1] was 104%; in assay [3], 104% (inactive); in assay [4], 114% (inactive); in assay [5] it was 91.9% (inactive); in assay [6] (setting [9]) it was 88.7%; in assay [6] (setting [10]), 91.9%. In addition, the Her2 level in assay [2] is 81% (inactive). Moreover, the differential viability (reversal) in assay [6] (H69AR cells + 2 uM doxorubicin) is 3.28% (inactive). In addition, the inhibition in assay [7] is -6.93% (inactive); in assay [8] it was 6.07% (inactive).

For `O=c1c(-c2ccc(F)cc2)coc2c3c(ccc12)OCCO3`, the viability is 100% in assay [1]; 100% (inactive) in assay [3]; 120% (inactive) in assay [4]; 107% (inactive) in assay [5]; 86.7% in assay [6] (setting [9]); 107% in assay [6] (setting [10]). In addition, the Her2 level in assay [2] was 78.5% (inactive). In assay [6] (H69AR cells + 2 uM doxorubicin), the differential viability (reversal) was 20% (inactive). The inhibition in assay [7] is 0.13% (inactive); in assay [8], -6.73% (inactive).

As for `CN(CC(=O)N1CCN(C2CCCCC2)CC1)S(=O)(=O)c1cccc2nsnc12`, the viability in assay [1] is 88%; in assay [3], 88% (inactive); in assay [4], 107% (inactive); in assay [5], 97.2% (inactive); in assay [6] (setting [9]), 91.5%; in assay [6] (setting [10]) it was 97.2%. Besides, the Her2 level in assay [2] was 83% (inactive). Also, the differential viability (reversal) in assay [6] (H69AR cells + 2 uM doxorubicin) is 5.6% (inactive). Besides, the values for the inhibition in assay [7] and in assay [8] were -4.53% (inactive) and 6.23% (inactive), respectively.

On to `CCOC(=O)N1CCC(NC(=O)CCC(=O)N2CC(C)Oc3ccc(Cl)cc32)CC1` (stereo not given), for which the viability in assay [1] was 104%; in assay [3] it was 104% (inactive); in assay [4], 94.6% (inactive); in assay [5], 92.5% (inactive); in assay [6] (setting [9]), 85.8%; in assay [6] (setting [10]) it was 92.5%. Also, the Her2 level in assay [2] is 96% (inactive). Besides, the differential viability (reversal) in assay [6] (H69AR cells + 2 uM doxorubicin) was 6.71% (inactive). Besides, the inhibition was -5.53% (inactive) in assay [7] and -9.33% (inactive) in assay [8].

Take `Cc1ccc(-c2nnc(SC(C)C#N)n2N)cc1` (stereo not given): the viability was 108% in assay [1]; 108% (inactive) in assay [3]; 88.5% (inactive) in assay [4]; 92.3% (inactive) in assay [5]; 83.1% in assay [6] (setting [9]); 92.3% in assay [6] (setting [10]). For the same compound, the Her2 level in assay [2] is 83% (inactive). Further, the differential viability (reversal) in assay [6] (H69AR cells + 2 uM doxorubicin) was 9.2% (inactive). Also, the inhibition in assay [7] is -5.68% (inactive); in assay [8] it was 4.44% (inactive).

`CCOCCCNC(=O)c1cc2sc(Cl)cc2n1CC`: the viability in assay [1] was 89%; in assay [3], 89% (inactive); in assay [4], 60% (inactive); in assay [5], 28.5% (active); in assay [6] (setting [9]), 72.5%; in assay [6] (setting [10]) it was 28.5%. In addition, the Her2 level in assay [2] was 88% (inactive). In assay [6] (H69AR cells + 2 uM doxorubicin), the differential viability (reversal) was -44% (inactive). Moreover, the inhibition in assay [7] is -8.36% (inactive); in assay [8] it was -0.95% (inactive).

For `Cc1sc2ncnc(SCC(=O)N3CCCC3)c2c1C`, the viability in assay [1] was 124%; in assay [3], 124% (inactive); in assay [4] it was 78.1% (inactive); in assay [5], 93% (inactive); in assay [6] (setting [9]), 83.3%; in assay [6] (setting [10]) it was 93%. In addition, the Her2 level in assay [2] was 95.5% (inactive). In addition, the differential viability (reversal) in assay [6] (H69AR cells + 2 uM doxorubicin) is 9.69% (inactive). The inhibition in assay [7] is -2.08% (inactive); in assay [8], 6.39% (inactive).

As to `CCOc1ccc(CCNC(=O)CCc2nc(-c3ccc(OC)cc3)no2)cc1OCC`, the viability is 86.5% in assay [1]; 86.5% (inactive) in assay [3]; 81.9% (inactive) in assay [4]; 94.3% (inactive) in assay [5]; 99.4% in assay [6] (setting [9]); 94.3% in assay [6] (setting [10]). In addition, the Her2 level in assay [2] was 104% (inactive). Besides, the differential viability (reversal) in assay [6] (H69AR cells + 2 uM doxorubicin) was -5.12% (inactive). Moreover, the inhibition in assay [7] is -1.05% (inactive); in assay [8], 3.17% (inactive).

On to `COc1ccccc1-c1nnc(SCC(=O)N2CC(C)CC(C)C2)o1` (stereo not given), for which the viability in assay [1] was 80.5%; in assay [3], 80.5% (inactive); in assay [4], 77.4% (inactive); in assay [5] it was 78.1% (inactive); in assay [6] (setting [9]), 83.2%; in assay [6] (setting [10]), 78.1%. Also, the Her2 level in assay [2] was 81.5% (inactive). Besides, in assay [6] (H69AR cells + 2 uM doxorubicin), the differential viability (reversal) was -5.03% (inactive). Moreover, the inhibition in assay [7] and in assay [8] was -5% (inactive) throughout.

Source of the values: PubChem BioAssay.
